TAAR1 ag – human TAAR1 agonism. activation, % at 3 µM. AID 624467. 0.99% of 360,000 active. Q96RJ0. CHO RD-HGA16 TAAR1, Fluo-8 calcium fluorescence; vehicle wells 0%, saturating PEA agonist 100%;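 active = activation above the mean activation of all test compounds in the run plus 3 SD, cut at about 38% in these data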
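System: CHO-derived RD-HGA16 cells with stable Gα16 and human TAAR1 / Times: 17-24 h plating, Fluo-8 75 min 37 °C, 30 min RT / Technique: calcium-sensitive Fluo-8 signal, excitation 470-495, emission 515-575 nm / Measure: % activation relative to PEA EC100 response / Benchmarks: DMSO and PEA EC100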
CHO parental Ca – signal in parental CHO cells, OX1R antagonist counter-screen | parental CHO-K1, ATP-induced calcium, Fluo-8 fluorescence | inhibition, % at 5.6 µM | 0.63% of 330,000 active | AID 463079;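 active = inhibition above that plate's mean sample inhibition plus 3 SD, cut at about 26% in these data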;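 note: 0% = ATP-challenged DMSO wells and 100% = DMSO wells without ATP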
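Test system: untransfected parental CHO cell line; also added: ATP stimulus; dosing: 5.6 µM, single dose; signal: calcium-sensitive Fluo-8 fluorescence; measure: percent inhibition of ATP-evoked calcium rise, normalized to controls; benchmarks: low control ATP plus DMSO, high control DMSO only; replication: one well per compound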
GPR7 antagonist – antagonists of human GPR7 (neuropeptides B/W receptor 1) | P48145 | GPR7-expressing cells, fluorescence antagonist assay | inhibition, % at 4.4 µM | 1.1% of 290,000 active; in the data active = inhibition above about 16%, passing the limit was not always enough;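 note: cells stimulated with the agonist NPW; 0% = agonist with vehicle and 100% = vehicle without agonist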
TAAR1 antagonist – human TAAR1 antagonism. CHO RD-HGA16 TAAR1, Fluo-8 calcium fluorescence, antagonist. AID 624466. 1.5% of 360,000 active. inhibition, % at 3 µM;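 active = inhibition above a per-plate cutoff, the mean inhibition of test compounds on that plate plus 3 SD, cut at about 49% in these data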;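 note: 0% = DMSO plus EC80 beta-PEA response and 100% = DMSO alone without agonist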
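Test system – hTAAR1-expressing CHO RD-HGA16 cells, Gα16-coupled · Reagent – β-PEA at EC80 concentration, post-compound challenge · Compound dosing – 3 µM, single point · Timing – 140 s kinetic read after compound, 140 s after agonist · Detection – Fluo-8 intracellular calcium dye fluorescence, real-time kinetic reads · Control set – DMSO and EC80 PEA controls · Repeats – n of 1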
OX1R antag-1 – antagonists of human orexin 1 receptor (OX1R); 1.8% of 330,000 active; OX1R-expressing cells, FRET antagonist read-out; O43613; inhibition, % at 6.6 µM; in the data active = inhibition mostly above about 38%, no sharp cut-off; inactive = mostly below about 40%;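 note: 0% = agonist challenge alone and 100% = reference antagonist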
Target sequence (O43613 whole entry, looked up): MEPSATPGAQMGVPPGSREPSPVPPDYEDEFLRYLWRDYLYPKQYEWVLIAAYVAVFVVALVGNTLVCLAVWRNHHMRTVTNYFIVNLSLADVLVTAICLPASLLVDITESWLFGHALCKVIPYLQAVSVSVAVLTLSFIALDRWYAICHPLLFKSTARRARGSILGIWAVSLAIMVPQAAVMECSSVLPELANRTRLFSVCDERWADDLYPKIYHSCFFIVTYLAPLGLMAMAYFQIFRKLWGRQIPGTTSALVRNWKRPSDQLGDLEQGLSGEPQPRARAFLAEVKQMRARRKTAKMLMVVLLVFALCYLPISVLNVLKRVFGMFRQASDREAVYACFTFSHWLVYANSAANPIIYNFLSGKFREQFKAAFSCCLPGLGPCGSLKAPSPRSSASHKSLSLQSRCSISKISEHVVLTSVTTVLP
OX1R antag-2 – human HCRTR1 antagonism | CHO/OX1R cells, Fluo-8 calcium fluorescence, orexin A | AID 434989 | 0.43% of 330,000 active | O43613 | inhibition, % at 5 µM;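 active = inhibition above its plate's threshold, mean inhibition of all tested compounds on the plate plus 3 SD, cut at about 37% in these data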;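 note: 0% = orexin A challenge wells and 100% = SB-334867-A antagonist wells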
Starred values were filed as active, the others as inactive. Rows were chosen to be rich in hits. Some 4.6% of all compounds tested hit in one or more screens of this group.

Results for COc1cccc(CNC(=O)c2ccc(S(=O)(=O)N3CCCCC3)cc2)c1 ?
TAAR1 ag: 9.3; TAAR1 antagonist: 50.7*

What do the screens show for `COc1ccc(-c2cnc3c(NC(C)=O)cc(-c4ccccc4OC)cn23)cc1OC`?
TAAR1 ag: 6.8; TAAR1 antagonist: 52.3*

What do the screens show for `COc1cc(C(=O)/C=C/c2cccnc2)ccc1O`?
TAAR1 ag: 6.5; CHO parental Ca: -3.5; GPR7 antagonist: 12.5; TAAR1 antagonist: 5.6; OX1R antag-1: 19.6; OX1R antag-2: -64.9

How did Cc1cc(Cl)ccc1OCC(=O)Nc1ccncc1 do in these assays?
TAAR1 ag: 9.8; CHO parental Ca: 49.5*; GPR7 antagonist: 4.7; TAAR1 antagonist: 5.4; OX1R antag-1: 16.0; OX1R antag-2: 7.7

How did Cc1c(NC(=O)/C(C#N)=C/c2ccc(-c3ccccc3Cl)o2)c(=O)n(-c2ccccc2)n1C do in these assays?
TAAR1 ag: 0.6; CHO parental Ca: -35.5; GPR7 antagonist: 1.9; TAAR1 antagonist: -3.5; OX1R antag-1: 75.0*; OX1R antag-2: -1.3

Results for CC(=O)Nc1ccc(NC(=O)C(C)OC(=O)CCCN2C(=O)c3cccc4cccc(c34)C2=O)cc1 (stereo unspecified) ?
TAAR1 ag: 10.0; CHO parental Ca: -23.6; TAAR1 antagonist: -1.1; OX1R antag-1: 74.1*; OX1R antag-2: -4.0

Results for O=C(NCc1cccnc1)C(=O)N/N=C/c1ccc([N+](=O)[O-])cc1 ?
TAAR1 ag: 8.7; CHO parental Ca: -4.1; GPR7 antagonist: -6.5; TAAR1 antagonist: -16.5; OX1R antag-1: 58.8*; OX1R antag-2: -28.7

How did CCN(Cc1ccccc1)c1cc2c(c3c1ccn3C)C1CCC2C1 (stereo unspecified) do in these assays?
TAAR1 ag: 3.7; TAAR1 antagonist: -23.5

How did Cc1cc(C)cc(-n2ccnc2SCC(=O)O)c1 do in these assays?
TAAR1 ag: 2.9; CHO parental Ca: 2.2; GPR7 antagonist: 29.6*; TAAR1 antagonist: -9.6; OX1R antag-1: 15.3; OX1R antag-2: 4.2

Results for CCc1c(C#N)c(SCCC(=O)Nc2cccc(OC)c2)nc2c1C(=O)CC(C)(C)C2 ?
TAAR1 ag: 17.3; CHO parental Ca: 15.9; GPR7 antagonist: -7.8; TAAR1 antagonist: 58.3*; OX1R antag-1: 21.6; OX1R antag-2: 16.9

Results for Cc1nn(Cc2ccc(Cl)c(Cl)c2)c(C)c1NC(=O)c1cn(-c2ccccc2)nc1-c1ccccc1 ?
TAAR1 ag: 0.3; CHO parental Ca: -20.7; GPR7 antagonist: -3.8; TAAR1 antagonist: 23.5; OX1R antag-1: 18.8; OX1R antag-2: -28.4

What do the screens show for `O=C(NCC(=O)N1CC(O)CC1C(=O)N1CCCC1C(=O)OCc1ccccc1)OCc1ccccc1` (stereo unspecified)?
TAAR1 ag: -0.7; CHO parental Ca: 3.4; GPR7 antagonist: 2.3; TAAR1 antagonist: -4.8; OX1R antag-1: -4.8; OX1R antag-2: -0.2

How did Cc1ccc2nc(/C(C#N)=C\c3ccc([N+](=O)[O-])o3)[nH]c2c1 do in these assays?
TAAR1 ag: 26.1; CHO parental Ca: 27.2; GPR7 antagonist: 0.1; TAAR1 antagonist: 8.8; OX1R antag-1: -6.3; OX1R antag-2: 33.8

What do the screens show for `CCOc1ccccc1N1CCN(C(=O)C2CSC3(C)CCC(=O)N23)CC1` (stereo unspecified)?
TAAR1 ag: 5.6; CHO parental Ca: -20.7; TAAR1 antagonist: -25.5; OX1R antag-1: -3.9; OX1R antag-2: -1.9

Results for Cc1ccccc1N(C(=O)c1snc(C(N)=O)c1N)C(C)C(=O)NC1CCCCC1 (stereo unspecified) ?
TAAR1 ag: 3.3; CHO parental Ca: -13.2; GPR7 antagonist: -0.1; TAAR1 antagonist: -20.7; OX1R antag-1: 19.5; OX1R antag-2: -11.8

How did COc1ccc(CCNc2ncnc3sccc23)cc1OC do in these assays?
TAAR1 ag: 10.8; CHO parental Ca: 75.7*; GPR7 antagonist: 9.3; TAAR1 antagonist: 32.0; OX1R antag-1: 58.3; OX1R antag-2: 42.4*

How did O=C1c2ccccc2C(=O)N1CCCn1nnc(-c2ccc(N3CCOCC3)cc2)n1 do in these assays?
TAAR1 ag: 14.4; CHO parental Ca: -5.0; GPR7 antagonist: -3.4; TAAR1 antagonist: 39.1; OX1R antag-1: 0.7; OX1R antag-2: 10.3

Results for O=C(CSc1nc2ccccc2[nH]1)NC1CCCc2ccccc21 (stereo unspecified) ?
TAAR1 ag: 6.0; CHO parental Ca: -22.2; GPR7 antagonist: -10.9; TAAR1 antagonist: 32.7; OX1R antag-1: 52.0; OX1R antag-2: -1.7

Results for CN(C)c1ccc(-c2ccnc3c2CC(C)(C(=O)NCc2ccccc2)O3)cc1 (stereo unspecified) ?
TAAR1 ag: 2.7; TAAR1 antagonist: -30.9

What do the screens show for `Cn1nc(C(C)(C)C)cc1C(=O)NCc1ccc(N2CCCC2=O)cc1`?
TAAR1 ag: 4.3; CHO parental Ca: 37.3*; GPR7 antagonist: 0.2; TAAR1 antagonist: 7.3; OX1R antag-1: 29.9; OX1R antag-2: 19.4

Compound activity deposited in PubChem by The Scripps Research Institute Molecular Screening Center.
